# Bioassay records: PubChem, The Scripps Research Institute Molecular Screening Center
# PAFAH2 inh – inhibitors of human PAFAH2; Q99487; recombinant PAFAH2, FP-rhodamine activity probe, fluorescence polarization; inhibition, % at 3.39 µM; 340,000 compounds, 0.99% hits;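 active = inhibition above the mean over all tested compounds plus 3 SD, cut at about 30% in these data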;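 note: inhibitors block probe labeling of enzyme so polarization drops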
# HTRA1 inh – inhibitors of human serine peptidase HTRA1. recombinant HTRA1, FP-rhodamine activity-based probe, fluorescence polarization. inhibition, % at 5.96 µM. 340,000 compounds, 0.5% hits; in the data active = inhibition above about 36%
# Target sequence (Q92743 whole entry, looked up): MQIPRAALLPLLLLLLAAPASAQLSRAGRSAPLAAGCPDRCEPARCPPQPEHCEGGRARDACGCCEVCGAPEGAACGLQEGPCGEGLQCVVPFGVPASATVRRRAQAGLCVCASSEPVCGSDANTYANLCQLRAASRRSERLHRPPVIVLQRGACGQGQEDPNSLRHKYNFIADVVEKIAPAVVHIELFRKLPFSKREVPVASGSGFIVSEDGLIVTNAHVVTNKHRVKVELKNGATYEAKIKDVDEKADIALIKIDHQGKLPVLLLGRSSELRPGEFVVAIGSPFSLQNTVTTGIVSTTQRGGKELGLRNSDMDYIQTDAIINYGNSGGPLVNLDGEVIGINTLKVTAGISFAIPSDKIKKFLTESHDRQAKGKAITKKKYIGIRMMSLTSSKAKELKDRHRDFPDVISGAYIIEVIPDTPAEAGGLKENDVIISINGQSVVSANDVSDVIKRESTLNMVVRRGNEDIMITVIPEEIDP
# PAFAH1B2 FP inh – inhibitors of human PAFAH1B2 | P68402 | recombinant PAFAH1B2, FP-rhodamine activity probe, fluorescence polarization | inhibition, % at 3.39 µM | 340,000 compounds, 1.2% hits;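 active = inhibition above the mean of all tested compounds plus 3 SD, cut at about 24% in these data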
# PAFAH1B3 FP inh – PAFAH1B3 (human) inhibition; inhibition, % at 3.39 µM; Q15102; 340,000 compounds, 0.28% hits; recombinant PAFAH1B3, FP-rhodamine probe, fluorescence polarization;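 active = inhibition above the screen-wide average of all tested compounds plus 3 SD, cut at about 25% in these data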
# pPAFAH FP inh – pPAFAH (human) enzyme inhibition; recombinant pPAFAH, FP-rhodamine probe fluorescence polarization; AID 463082; inhibition, % at 3.39 µM; 330,000 compounds, 1.5% hits;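 active = inhibition above the mean inhibition across the screen plus 3 SD, cut at about 25% in these data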;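 note: inhibitors block binding of the rhodamine activity-based probe so polarization drops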
# ABHD4 inh – inhibits mouse alpha/beta hydrolase domain 4. Q8VD66. purified mABHD4, FP-Rh probe fluorescence polarization. inhibition, % at 8.92 µM. 370,000 compounds, 0.54% hits. AID 720543;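 active = inhibition exceeding the mean over every tested compound plus 3 SD, cut at about 30% in these data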
#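 Doses – 8.92 µM, single dose · Material – wild-type mouse ABHD4 protein · Replication – single well per compound (singlicate) · Measure – percent inhibition of probe binding, normalized to plate controls · Schedule – 45 min compound pre-incubation plus 60 min probe step, 25 °C · Detection – fluorescence polarization with parallel and perpendicular emission, 525/598 nm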
# PAFAH2 confirm – PAFAH2 (human) inhibition, confirmed | shares compounds with PAFAH2 inh | recombinant PAFAH2, FP-rhodamine activity probe, fluorescence polarization | inhibition, % at 3.39 µM | 2,300 compounds, 65% hits | AID 493030;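 active = mean inhibition over three repeats above a set limit taken from the earlier primary screen, cut at about 30% in these data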;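 note: inhibitor blocks binding of rhodamine activity probe so polarization falls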
# Numbers stand for hits; - = inactive; . = not tested or not shown. Sampled rows, rich in hits. Any-hit rate of the full collection: about 2.8%.
SMILES,PAFAH2 inh,HTRA1 inh,PAFAH1B2 FP inh,PAFAH1B3 FP inh,pPAFAH FP inh,ABHD4 inh,PAFAH2 confirm
Cn1c(=O)n(CCCOc2ccc(Cl)cc2)c2ccccc21,-,-,-,-,-,-,.
CC1(C)CCCN(C(=O)c2coc(=O)c(Br)c2)C1,48,-,-,-,.,-,-
CCCCCCCCN1C(=O)[C@@H](CC(=O)N2CCOCC2)C[C@@]2(C(=O)OC)C1=C[C@H](COCc1ccccc1)O[C@@H]2C,.,.,.,.,.,-,.
Nc1[nH]c(C(=O)c2ccccc2)c(-c2ccc(Br)cc2)c1C(=O)N1CCN(CCO)CC1,.,.,.,.,.,-,.
CCCCNC(=O)C[C@H]1C[C@@]2(C(=O)OC)C(=C[C@H](C(C)(C)C)O[C@@H]2C)N(Cc2ccc(Cl)cc2Cl)C1=O,.,.,.,.,.,-,.
Cc1ccc(-c2nnc(SCc3ccc([N+](=O)[O-])cc3)n2-c2ccccc2)cc1,.,.,.,.,.,-,.
COc1ccc(/C=C/C(=O)OCC(=O)NCc2ccco2)cc1OC,49,-,-,-,-,-,38
O=C(COC(=O)c1ccc(-n2cnnn2)cc1)Nc1cc(Cl)ccc1F,34,-,-,-,-,-,-
Cc1ccc(C(=O)OCC(=O)NC(=O)c2cccn2C)cc1,47,-,-,-,-,-,38
Cc1cccc(NC(=O)c2cccc3c2-c2ccccc2C3=O)c1C,.,.,.,.,.,-,.
Cc1nn(-c2ccccc2)c(C)c1/C=C/C(=O)OC(C)C(=O)Nc1ncc(Cl)cc1Cl (stereo unspecified),-,-,-,-,-,-,.
N#Cc1cccc(NC(=O)CSc2sc3c(O)cc(=O)[nH]c3c2C#N)c1,40,-,-,-,-,-,-
COc1ccc(C(=O)OCCN=C2NS(=O)(=O)c3ccccc32)cc1OC,43,-,-,-,-,-,-
COc1ccc(C(=O)NCC(=O)OCC(=O)Nc2ccc(C)c(S(=O)(=O)N(C)C)c2)cc1OC,41,-,-,-,-,-,-
Nc1ncnc(N)c1N=Nc1ccccc1,-,-,-,-,.,-,.
O=C1CCC/C=C\C[C@@H](CC(=O)N(CCO)Cc2ccccc2)C(=O)N[C@H](c2ccccc2)CO1,66,-,-,-,-,-,56
COc1ccc([N+](=O)[O-])cc1NC(=O)COC(=O)C1CC1,49,-,-,-,-,-,-
O=C1/C(=C/c2ccccn2)SC(=S)N1Nc1ncc(C(F)(F)F)cc1Cl,37,-,-,-,.,-,-
CC(C)(C)c1ccc(C(=O)OCC(=O)NC2CC2)cc1,73,-,-,-,.,-,66
COc1ccc(C(=O)OCC(=O)NCc2ccccc2)c(OC)c1OC,56.8,-,-,-,-,-,56.3
CCCN(CC1CC1)c1c2c(nc3ncnn13)CCCC2,.,.,.,.,.,-,.
CCN(CC)c1ccc(S(=O)(=O)N2CCOCC2)cc1NC(=O)COC(=O)/C=C/c1ccc(C)o1,38,-,-,-,-,-,40
CCCc1cc(=O)[nH]c(SCC(=O)N2CCc3ccccc3C2)n1,-,-,-,-,-,-,.
Cc1c(NS(=O)(=O)c2cccc(C(=O)OCC(=O)N(C)C3CCCCC3)c2)c(=O)n(-c2ccccc2)n1C,34,-,-,-,-,-,-
CC(C)CNC(=O)C1CSCCS(=O)(=O)N1Cc1ccccc1 (stereo unspecified),.,.,.,.,.,-,.
SMILES,PAFAH2 inh,HTRA1 inh,PAFAH1B2 FP inh,PAFAH1B3 FP inh,pPAFAH FP inh,ABHD4 inh,PAFAH2 confirm
COC(=O)[C@]12C[C@H](CC(=O)NCc3ccc(OC)c(OC)c3)C(=O)N(CCc3ccc(OC)c(OC)c3)C1=C[C@H](C(C)C)O[C@@H]2C1CC1,.,.,.,.,.,-,.
COc1ccc2cnnc(SCC(=O)Nc3ccccc3)c2c1OC,-,-,-,-,-,-,.
COc1ccc(/C=C/C(=O)OCC(=O)Nc2ncc(Cl)cc2Cl)cc1,37,-,-,-,-,-,43
O=C(COC(=O)c1ccc(Br)cc1)NCc1ccccc1,31,-,-,-,-,-,-
O=C(O)c1cccc2cc(-c3ccccc3)oc(=O)c12,-,-,-,-,-,-,.
O=C(COc1ccc(Cl)cc1)OCC(=O)N1CCCC1,37,-,-,-,-,-,-
Cc1cc(C(=O)Nc2ccc(Cl)c(Cl)c2)n(-c2ccccc2)n1,.,.,.,.,.,-,.
